{"data": "Measured values gathered from unrelated publications", "target": "Serine/threonine-protein kinase PAK 2 (PAK2, Homo sapiens, UniProt Q13177)"}
{"SMILES": "O=c1[nH]c2ccccc2n1C1CCN(Cc2ccc(-c3[nH]c4cc5ncnc5cc4nc3-c3ccccc3)cc2)CC1", "assay": "cell-free assay", "conditions": "0.5 µM", "measurement": "remaining signal", "result": "99.2%"}
{"SMILES": "COc1ncccc1-c1cnn2ccc(N3CCN(C(=O)OC(C)C)CC3)nc12", "assay": "binding, competition with immobilised ligand", "conditions": "1 µM", "measurement": "remaining binding", "result": "100%"}
{"SMILES": "Cn1cncc1[C@](O)(COc1ccc(C#N)cc1-c1ccc(OC(F)(F)F)cc1)c1ccc(C#N)cc1", "assay": "cell-free assay, competition with immobilised ligand", "conditions": "1 µM", "measurement": "remaining binding", "result": "93%"}
{"SMILES": "C#Cc1n[nH]c2c(-c3cn([C@@H](C)c4ccccc4)c(=O)[nH]c3=O)cc(F)cc12", "assay": "enzyme activity, inhibitor", "conditions": "0.1 µM", "measurement": "inhibition", "result": "1.7%"}
{"SMILES": "Cn1cc(-c2cccc(N3CCc4c(sc5c4CC(C)(C)C5)C3=O)c2CO)cc(Nc2ccncn2)c1=O", "assay": "enzyme activity, inhibitor", "conditions": "1 µM", "measurement": "inhibition", "result": "6%"}
{"SMILES": "COc1cc(Nc2ncc(F)c(Nc3ccc4c(n3)NC(=O)C(C)(C)O4)n2)cc(OC)c1OC", "assay": "binding, competition with immobilised ligand", "conditions": "10 µM", "measurement": "inhibition", "result": "64%"}
{"SMILES": "Cn1cc(-c2cc(F)cc(N3CCn4c(cc5c4CCCC5)C3=O)c2CO)cc(Nc2ccc(N3CCN(C4COC4)CC3)cn2)c1=O", "assay": "enzyme activity, inhibitor", "conditions": "0.1 µM", "measurement": "inhibition", "result": "11%"}
{"SMILES": "Nc1ncc(-c2nc(N3CCOCC3)nc(N3CCOCC3)n2)c(C(F)F)n1", "assay": "binding, competition with immobilised ligand", "conditions": "10 µM", "measurement": "remaining binding", "result": "58%"}
{"SMILES": "C#Cc1n[nH]c2c(-c3cn(C(C)c4ccccn4)c(=O)[nH]c3=O)cc(F)cc12 (stereo not drawn)", "assay": "enzyme activity, inhibitor", "conditions": "1 µM", "measurement": "inhibition", "result": "-6.9%"}
